Experimental data from ChEMBL document CHEMBL1124024, “Crystal structures and pharmacologic activities of 1,4-dihydropyridine calcium channel antagonists of the isobutyl methyl 2,6-dimethyl-4-(substituted phenyl)-1,4-dihydropyridine-3,5-dicarboxylate (nisoldipine) series” (J Med Chem, 1988).
pIC50: −log10 of the molar value.

Legend:
Cavia porcellus = species: Cavia porcellus; assay: Inhibition of tonic (slow) component of K+ depolarization response in guinea pig ileal longitudinal smooth muscle; assay type: functional; conditions: Muscle tissue
Summary of the method: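 Longitudinal strips of terminal ileum from male guinea pigs (300-500 g) held in aerated physiologic saline under 500 mg resting tension, with isotonic recording. A control maximal response to 80 mM KCl depolarizing saline was taken, followed by washout and 30-min re-equilibration. Antagonist was then equilibrated for 30 min and the K+ response measured again. One concentration per tissue; contraction read in mm from baseline.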

[1] = biological target: Voltage-gated L-type calcium channel (Cavia porcellus); assay: Inhibition of [3H]nitrendipine binding to guinea pig ileal longitudinal smooth muscle

| SMILES | pIC50 (Cavia porcellus) | IC50 [1] [nM] |
| --- | --- | --- |
| CO/C(O)=C1\C(C)=NC(C)=C(C(=O)OCC(C)C)C1c1cccc(OC)c1 (configuration not stated) | 8.15 | 2.3 |
| CO/C(O)=C1\C(C)=NC(C)=C(C(=O)OCC(C)C)C1c1cccc([N+](=O)[O-])c1 (configuration not stated) | 9.23 | 0.0081 |
| CO/C(O)=C1\C(C)=NC(C)=C(C(=O)OCC(C)C)C1c1ccccc1C(F)(F)F (configuration not stated) | 8.68 | 0.027 |
| CO/C(O)=C1\C(C)=NC(C)=C(C(=O)OCC(C)C)C1c1ccccc1 (configuration not stated) | 8.48 | 0.25 |
| CO/C(O)=C1\C(C)=NC(C)=C(C(=O)OCC(C)C)C1c1cccc(C#N)c1 (configuration not stated) | 9.57 | 0.013 |
| CO/C(O)=C1\C(C)=NC(C)=C(C(=O)OCC(C)C)C1c1ccc(Cl)cc1 (configuration not stated) | 7.57 | 2.8 |
| CO/C(O)=C1\C(C)=NC(C)=C(C(=O)OCC(C)C)C1c1ccc(F)cc1 (configuration not stated) | 8.17 | 1.5 |
| CO/C(O)=C1\C(C)=NC(C)=C(C(=O)OCC(C)C)C1c1cccc(C(F)(F)F)c1 (configuration not stated) | 7.82 | 0.14 |
| CO/C(O)=C1\C(C)=NC(C)=C(C(=O)OCC(C)C)C1c1ccccc1[N+](=O)[O-] (configuration not stated) | 9.66 | – |
